# Columns and labels:
# [1] = target: T1, Estrogen receptor (Rattus norvegicus) (UniProt P06211+Q62986); test: In vitro affinity for rat Estrogen receptor; assay type: protein assay
# [2] = target: T2, Estrogen receptor (Mus musculus) (UniProt O08537+P19785); test: (§1) Uterotrophic effect in immature mice as uterine dry weight(mg) relative to body weight(g) at 0 ug/day dose; assay type: functional, tissue-based; details: Uterus
# Procedure, shortened: (§2)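 Dorfman uterine weight test for estrogenic and antiestrogenic activity. Compounds were dissolved in arachis oil and given subcutaneously. Uterine weight was the read-out.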
# [3] = target: T2, Estrogen receptor (Mus musculus); test: Uterotrophic effect in immature mice as uterine dry weight(mg) relative to body weight(g) at 24 ug/day dose; assay type: functional, tissue-based; details: Uterus; procedure, shortened: as §2
# [4] = target: T2, Estrogen receptor (Mus musculus); test: Uterotrophic effect in immature mice as uterine dry weight(mg) relative to body weight(g) at 2400 ug/day dose; assay type: functional, tissue-based; details: Uterus; procedure, shortened: as §2
# [5] = target: T2, Estrogen receptor (Mus musculus); test: Uterotrophic effect in immature mice as uterine dry weight(mg) relative to body weight(g) at 400 ug/day dose; assay type: functional, tissue-based; details: Uterus; procedure, shortened: as §2
# [6] = target: T2, Estrogen receptor (Mus musculus); test: Uterotrophic effect in immature mice as uterine dry weight(mg) relative to body weight(g) at 80 ug/day dose; assay type: functional, tissue-based; details: Uterus; procedure, shortened: as §2
# [7] = target: T1, Estrogen receptor (Rattus norvegicus); test: In vitro association constant when complexed with the Estrogen receptor in Sprague-Dawley rat; Inhibition less than 10% at a ratio of [3H]estradiol/substance of 10e-4 M; assay type: protein assay
# [8] = target: T2, Estrogen receptor (Mus musculus); test: (§3) Uterotrophic effect in immature mice as uterine dry weight(mg) relative to body weight(g) at 1000 ug/day dose; assay type: functional, tissue-based; details: Uterus, in the assay text read “100 ug/day” for “1000 ug/day”; procedure, shortened: as §2
# [9] = target: T2, Estrogen receptor (Mus musculus); test: Uterotrophic effect in immature mice as uterine dry weight(mg) relative to body weight(g) at 20 ug/day dose; assay type: functional, tissue-based; details: Uterus; procedure, shortened: as §2
# [10] = target: T2, Estrogen receptor (Mus musculus); test: (§4) Uterotrophic effect in immature mice as uterine dry weight(mg) relative to body weight(g) at 2500 ug/day dose; assay type: functional, tissue-based; details: Uterus; procedure, shortened: as §2
# [11] = target: T2, Estrogen receptor (Mus musculus); test: (§5) Uterotrophic effect in immature mice as uterine dry weight(mg) relative to body weight(g) at 500 ug/day dose; assay type: functional, tissue-based; details: Uterus; procedure, shortened: as §2
# [12] = target: T2, Estrogen receptor (Mus musculus); test: Uterotrophic effect in immature mice as uterine dry weight(mg) relative to body weight(g) at 5000 ug/day dose; assay type: functional, tissue-based; details: Uterus; procedure, shortened: as §2
# [13] = target: T2, Estrogen receptor (Mus musculus); test: as §3; assay type: functional, tissue-based; details: Uterus
# Procedure, shortened: (§6)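 Dorfman uterine weight test for estrogenic and antiestrogenic properties. Compounds were dissolved in arachis oil and given sc. Other details are in an earlier paper.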
# [14] = target: T2, Estrogen receptor (Mus musculus); test: as §4; assay type: functional, tissue-based; details: Uterus; procedure, shortened: as §6; remark: listed apart in the source
# [15] = target: T2, Estrogen receptor (Mus musculus); test: as §5; assay type: functional, tissue-based; details: Uterus; procedure, shortened: as §6; remark: listed apart in the source
# [16] = target: T2, Estrogen receptor (Mus musculus); test: as §1; assay type: functional, tissue-based; details: Uterus; procedure, shortened: as §6; remark: listed apart in the source
# [17] = target: T2, Estrogen receptor (Mus musculus); test: Uterotrophic effect in immature mice as uterine dry weight(mg) relative to body weight(g) at 100 ug/day dose; assay type: functional, tissue-based; details: Uterus; procedure, shortened: as §6
# T2 sequence (O08537 whole entry, looked up): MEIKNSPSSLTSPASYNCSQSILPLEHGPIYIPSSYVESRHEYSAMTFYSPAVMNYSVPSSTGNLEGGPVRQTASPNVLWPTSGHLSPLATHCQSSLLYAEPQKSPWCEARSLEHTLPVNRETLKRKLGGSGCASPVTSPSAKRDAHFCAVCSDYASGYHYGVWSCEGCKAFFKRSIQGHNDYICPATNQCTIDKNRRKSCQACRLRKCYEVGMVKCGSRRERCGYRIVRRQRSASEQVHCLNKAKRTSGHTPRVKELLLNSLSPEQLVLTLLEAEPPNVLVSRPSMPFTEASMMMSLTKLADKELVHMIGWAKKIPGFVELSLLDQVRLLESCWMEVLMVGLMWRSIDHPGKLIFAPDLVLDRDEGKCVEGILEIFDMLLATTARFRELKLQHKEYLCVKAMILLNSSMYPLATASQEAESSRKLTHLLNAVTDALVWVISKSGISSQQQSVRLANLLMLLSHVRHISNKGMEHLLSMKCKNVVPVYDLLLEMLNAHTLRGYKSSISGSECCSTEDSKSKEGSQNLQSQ
# T2 sequence (P19785 whole entry, looked up): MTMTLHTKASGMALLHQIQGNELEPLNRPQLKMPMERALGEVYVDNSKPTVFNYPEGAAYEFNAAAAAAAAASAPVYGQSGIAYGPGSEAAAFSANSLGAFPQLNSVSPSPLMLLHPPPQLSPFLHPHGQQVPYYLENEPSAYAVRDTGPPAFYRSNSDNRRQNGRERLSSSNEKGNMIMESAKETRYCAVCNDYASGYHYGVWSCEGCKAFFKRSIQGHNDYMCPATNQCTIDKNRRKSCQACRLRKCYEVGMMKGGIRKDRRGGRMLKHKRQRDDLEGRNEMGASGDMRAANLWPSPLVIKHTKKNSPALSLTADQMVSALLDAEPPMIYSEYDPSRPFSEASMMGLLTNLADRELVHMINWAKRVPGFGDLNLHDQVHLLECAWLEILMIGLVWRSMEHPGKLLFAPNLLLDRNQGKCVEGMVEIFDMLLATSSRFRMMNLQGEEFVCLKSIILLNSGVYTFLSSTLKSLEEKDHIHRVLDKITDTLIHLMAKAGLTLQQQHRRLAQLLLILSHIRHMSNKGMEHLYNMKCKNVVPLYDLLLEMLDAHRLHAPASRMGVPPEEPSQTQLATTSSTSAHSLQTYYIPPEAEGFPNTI
Ka [1],inhibition [7] [%],Compound,further results
200000,–,CCN1CN(CC)C(c2c(Cl)cccc2Cl)C1c1c(Cl)cccc1Cl (trans isomer),Effect [2]: 14.9; Effect [3]: 22.8; Effect [4]: 46.2; Effect [5]: 38.1; Effect [6]: 24.2
–,< 10,CCCNC(c1ccc(Cl)cc1Cl)C(NCCC)c1ccc(Cl)cc1Cl (stereo in doubt),–
2.3e+06,–,CCCNC(c1c(Cl)cccc1Cl)C(NCCC)c1c(Cl)cccc1Cl (stereo in doubt),Effect [2]: 12.9; Effect [8]: 17.5; Effect [9]: 14.8; Effect [10]: 31.3; Effect [11]: 22.6
–,< 10,CCCCN1CN(CCCC)C(c2c(Cl)cccc2Cl)C1c1c(Cl)cccc1Cl (stereo in doubt; cis),–
–,< 10,CCN1CN(CC)C(c2ccc(Cl)c(Cl)c2)C1c1ccc(Cl)c(Cl)c1 (stereo in doubt),–
–,< 10,"CCCCNC(c1c(Cl)cccc1Cl)C(NCCCC)c1c(Cl)cccc1Cl (stereo in doubt; 2h (d,l))",–
–,< 10,CCCCNC(c1c(Cl)cccc1Cl)C(NCCCC)c1c(Cl)cccc1Cl (stereo in doubt),–
–,< 10,"CCCCNC(c1ccc(Cl)c(Cl)c1)C(NCCCC)c1ccc(Cl)c(Cl)c1 (stereo in doubt; 2k (d,l))",–
200000,–,CCN1CN(CC)C(c2c(Cl)cccc2Cl)C1c1c(Cl)cccc1Cl (cis isomer),Effect [2]: 12.8; Effect [8]: 17.1; Effect [10]: 22.3; Effect [11]: 19.7
–,< 10,CCN1CN(CC)C(c2ccc(Cl)cc2Cl)C1c1ccc(Cl)cc1Cl (stereo in doubt),–
830000,–,"CCCNC(c1c(Cl)cccc1Cl)C(NCCC)c1c(Cl)cccc1Cl (stereo in doubt; 2g (d,l))",Effect [2]: 12.9; Effect [8]: 19.6; Effect [9]: 15.5; Effect [11]: 27.1
480000,–,CN1CN(C)C(c2c(Cl)cccc2Cl)C1c1c(Cl)cccc1Cl (stereo in doubt; trans),–
320000,–,CCCN1CN(CCC)C(c2c(Cl)cccc2Cl)C1c1c(Cl)cccc1Cl (stereo in doubt),Effect [2]: 12.8; Effect [8]: 17.7; Effect [10]: 19.7; Effect [11]: 16.2; Effect [12]: 24.5
–,< 10,CCCCN1CN(CCCC)C(c2c(Cl)cccc2Cl)C1c1c(Cl)cccc1Cl (stereo in doubt; trans),–
–,< 10,CCCCNC(c1ccc(Cl)cc1Cl)C(NCCCC)c1ccc(Cl)cc1Cl (stereo in doubt),–
1.6e+06,–,CCCN1CN(CCC)C(c2c(Cl)cccc2Cl)C1c1c(Cl)cccc1Cl (trans isomer),Effect [2]: 12.9; Effect [8]: 21.4; Effect [9]: 19.6; Effect [10]: 43; Effect [11]: 28
–,< 10,"CCCNC(c1ccc(Cl)cc1Cl)C(NCCC)c1ccc(Cl)cc1Cl (stereo in doubt; 2c (d,l))",–
–,< 10,CCN1CN(CC)C(c2ccc(Cl)cc2Cl)C1c1ccc(Cl)cc1Cl (trans isomer),–
180000,–,CN1CN(C)C(c2c(Cl)cccc2Cl)C1c1c(Cl)cccc1Cl (stereo in doubt; cis),–
–,< 10,CCCCNC(c1ccc(Cl)c(Cl)c1)C(NCCCC)c1ccc(Cl)c(Cl)c1 (stereo in doubt),–
–,< 10,"CCCCNC(c1ccc(Cl)cc1Cl)C(NCCCC)c1ccc(Cl)cc1Cl (stereo in doubt; 2d (d,l))",–

# Further lines, the molecule ahead of its results:
Compound,Ka [1],inhibition [7] [%],further results
CCN1CN(CC)C(c2ccc(Cl)c(Cl)c2)C1c1ccc(Cl)c(Cl)c1 (trans isomer),–,< 10,–
"CCNC(c1ccc(Cl)cc1Cl)C(NCC)c1ccc(Cl)cc1Cl (stereo in doubt; 2b (d,l))",–,< 10,–
CCN1CN(CC)C(c2cc(Cl)cc(Cl)c2)C1c1cc(Cl)cc(Cl)c1 (trans isomer),–,< 10,–
CNC(c1c(Cl)cccc1Cl)C(NC)c1c(Cl)cccc1Cl (stereo in doubt),91000,–,–
CCNC(c1cc(Cl)cc(Cl)c1)C(NCC)c1cc(Cl)cc(Cl)c1 (stereo in doubt),–,< 10,–
"CCNC(c1ccc(Cl)c(Cl)c1)C(NCC)c1ccc(Cl)c(Cl)c1 (stereo in doubt; 2i (d,l))",–,< 10,–
CNC(c1ccc(Cl)cc1Cl)C(NC)c1ccc(Cl)cc1Cl (stereo in doubt),–,< 10,–
CCNC(c1ccc(Cl)c(Cl)c1)C(NCC)c1ccc(Cl)c(Cl)c1 (stereo in doubt),–,< 10,–
"CCNC(c1cc(Cl)cc(Cl)c1)C(NCC)c1cc(Cl)cc(Cl)c1 (stereo in doubt; 21 (d,l))",–,< 10,–
"CNC(c1c(Cl)cccc1Cl)C(NC)c1c(Cl)cccc1Cl (stereo in doubt; 2e (d,l))",140000,–,–
CCNC(c1ccc(Cl)cc1Cl)C(NCC)c1ccc(Cl)cc1Cl (stereo in doubt),–,< 10,–
"CCNC(c1c(Cl)cccc1Cl)C(NCC)c1c(Cl)cccc1Cl (stereo in doubt; 2f (d,l))",130000,–,–
CC[C@H](c1ccc(O)cc1)[C@@H](CC)c1ccc(O)cc1,8.3e+08,–,–
CCN1CN(CC)C(c2cc(Cl)cc(Cl)c2)C1c1cc(Cl)cc(Cl)c1 (cis isomer),–,< 10,–
"CNC(c1ccc(Cl)cc1Cl)C(NC)c1ccc(Cl)cc1Cl (stereo in doubt; 2a (d,l))",–,< 10,–
CCNC(c1c(Cl)cccc1Cl)C(NCC)c1c(Cl)cccc1Cl (stereo in doubt),670000,–,Effect [13]: 27.4; Effect [14]: 35.6; Effect [15]: 23.5; Effect [16]: 12.8; Effect [17]: 22.7

# Source: ChEMBL document CHEMBL1121365, “N,N'-Dialkylbis(dichlorophenyl)ethylenediamines and -imidazolidines: relationship between structure and estradiol receptor affinity” (J Med Chem, 1980)
